Measurements as given in ChEMBL document CHEMBL4152221, “Synthesis and structure-activity relationship of furoquinolinediones as inhibitors of Tyrosyl-DNA phosphodiesterase 2 (TDP2)” (Eur J Med Chem, 2018).
Active and inactive are the calls of the source. How the calls were made is not given here.

Tests used:
[1] = biological target: T1, Tyrosyl-DNA phosphodiesterase 2 (Homo sapiens, UniProt O95551); test: Inhibition of recombinant human TDP2 using TY18 (alpha-[32P]-cordycepin-3'-labeled) as substrate after 15 mins by PAGE analysis
T1 sequence (O95551 whole entry): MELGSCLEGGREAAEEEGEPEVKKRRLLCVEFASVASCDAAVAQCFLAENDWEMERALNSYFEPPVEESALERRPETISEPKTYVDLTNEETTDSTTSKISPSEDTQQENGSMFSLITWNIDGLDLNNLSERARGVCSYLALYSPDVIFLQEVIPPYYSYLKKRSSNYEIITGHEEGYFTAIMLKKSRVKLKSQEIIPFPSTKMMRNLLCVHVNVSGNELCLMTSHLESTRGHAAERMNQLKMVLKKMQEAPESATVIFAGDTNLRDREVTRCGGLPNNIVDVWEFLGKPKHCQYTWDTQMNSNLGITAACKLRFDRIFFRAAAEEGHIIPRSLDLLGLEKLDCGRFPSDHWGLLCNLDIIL
Method in brief: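 32P-cordycepin-3'-labeled TY18 substrate at 1 nM with 25 pM recombinant human TDP2, 15 min at room temperature. Buffer: 50 mM Tris-HCl pH 7.5, 80 mM KCl, 5 mM MgCl2, 0.1 mM EDTA, 1 mM DTT, 40 μg/mL BSA, 0.01% Tween 20. Six or eight three-fold dilutions up to 111 μM. Gel densitometry; IC50 is mean ± SD of ≥3 independent experiments. Positive control: SV-163.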

[2] = biological target: Tyrosyl-DNA phosphodiesterase 1 (Homo sapiens, UniProt Q9NUW8); test: Inhibition of recombinant TDP1 (unknown origin) at 111 uM using 5'-[32P]-labeled N14Y as substrate after 15 mins by PAGE analysis
Sequence of Tyrosyl-DNA phosphodiesterase 1 (Q9NUW8 whole entry): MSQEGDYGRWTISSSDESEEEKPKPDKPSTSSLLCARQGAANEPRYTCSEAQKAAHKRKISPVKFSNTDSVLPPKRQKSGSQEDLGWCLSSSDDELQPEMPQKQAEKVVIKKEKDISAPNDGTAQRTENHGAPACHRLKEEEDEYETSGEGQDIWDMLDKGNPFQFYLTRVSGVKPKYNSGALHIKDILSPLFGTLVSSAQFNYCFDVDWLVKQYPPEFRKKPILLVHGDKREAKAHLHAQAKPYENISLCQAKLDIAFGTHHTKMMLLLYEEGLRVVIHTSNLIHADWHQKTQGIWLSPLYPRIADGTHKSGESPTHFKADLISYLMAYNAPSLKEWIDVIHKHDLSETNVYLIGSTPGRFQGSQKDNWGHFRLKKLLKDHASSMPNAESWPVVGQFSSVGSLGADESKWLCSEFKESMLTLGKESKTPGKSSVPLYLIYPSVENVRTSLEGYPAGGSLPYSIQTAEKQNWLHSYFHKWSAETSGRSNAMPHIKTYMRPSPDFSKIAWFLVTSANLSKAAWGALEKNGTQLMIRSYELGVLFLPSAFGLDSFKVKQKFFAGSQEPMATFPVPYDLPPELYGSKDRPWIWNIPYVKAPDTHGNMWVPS
Method in brief: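 5'-32P-labeled N14Y (3'-phosphotyrosyl single-stranded oligo) at 1 nM with 10 pM recombinant TDP1, 15 min at room temperature. Three-fold dilutions up to 111 μM. Gels scanned and quantified by densitometry. Positive control: AM-8-3.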

[3] = biological target: T1, Tyrosyl-DNA phosphodiesterase 2; test: Inhibition of human TDP2 expressed in TDP2 deficient chicken DT40 whole cell extracts using TY19 DNA as substrate after 15 mins by PAGE analysis
Method in brief: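 Extract from 1×10^7 TDP2-knockout DT40 cells complemented with human TDP2, lysed 15 min on ice, spun at 12000 g for 10 min, stored at -80 °C. TY19 substrate at 1 nM with 5 μg/mL extract, ±inhibitor, 15 min at room temperature in LMP2 buffer. Gel densitometry. IC50 is mean ± SD of ≥3 independent experiments.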

SMILES	IC50 [1]	inhibition [2]	IC50 [3]
Cc1oc2c(c1C(=O)OCC(F)(F)F)C(=O)c1ncccc1C2=O	28 µM	inactive	24 µM
COP(=O)(OC)Oc1ccc(OC(=O)c2c(C)oc3c2C(=O)c2ncccc2C3=O)cc1	31 µM	inactive	–
Cc1cnc2c(c1)C(=O)c1occ(C)c1C2=O	> 111 µM	inactive	–
Cc1oc2c(c1C(=O)Oc1cccc(-c3cn(CCC(=O)O)nn3)c1)C(=O)c1ncccc1C2=O [listing 1 of 3 here]	50 µM	–	28 µM
Cc1oc2c(c1C(=O)Oc1ccc(C(=O)c3ccccc3)cc1)C(=O)c1ncccc1C2=O	> 111 µM	inactive	–
CCOC(=O)c1c2c(n(C)c1C)C(=O)c1ncccc1C2=O	> 111 µM	inactive	–
CC(=O)N1CCN(c2ccc(OC(=O)c3c(C)oc4c3C(=O)c3ncccc3C4=O)cc2)CC1	37 µM	inactive	34 µM
Cc1oc2c(c1C(=O)Oc1ccc(Br)cc1)C(=O)c1ncccc1C2=O	35 µM	inactive	12 µM
Cc1oc2c(c1C(=O)Oc1ccc(C#N)cc1)C(=O)c1ncccc1C2=O	15 µM	inactive	13 µM
CCNC(=O)c1c(C)oc2c1C(=O)c1cccnc1C2=O	> 111 µM	inactive	–
Cc1oc2c(c1C(=O)Oc1ccc(NC(=O)OC(C)(C)C)cc1)C(=O)c1ncccc1C2=O	88 µM	inactive	–
Cc1oc2c(c1C(=O)Oc1ccccc1O)C(=O)c1cccnc1C2=O	29 µM	inactive	39 µM
Cc1oc2c(c1C(=O)OCCC[n+]1ccccc1)C(=O)c1ncccc1C2=O	32 µM	inactive	24 µM
Cc1oc2c(c1C(=O)Oc1ccccc1Cl)C(=O)c1ncccc1C2=O	10 µM	inactive	14 µM
CCOC(=O)c1n[nH]c2c1C(=O)c1ncccc1C2=O	> 111 µM	inactive	–
CC(=O)c1c(C)oc2c1C(=O)c1ncccc1C2=O	35 µM	inactive	36 µM
COP(=O)(CCOC(=O)c1c(C)oc2c1C(=O)c1ncccc1C2=O)OC	9 µM	inactive	17 µM
COc1ccc(NC(=O)c2c(C)oc3c2C(=O)c2ncccc2C3=O)cc1	> 111 µM	inactive	–
Cc1oc2c(c1C(=O)Nc1ccccc1)C(=O)c1ncccc1C2=O	> 111 µM	inactive	–
Cc1oc2c(c1C(=O)Oc1ccccc1C#N)C(=O)c1ncccc1C2=O	> 111 µM	inactive	> 111 µM
Cc1oc2c(c1C(=O)OC[C@H](O)CO)C(=O)c1ncccc1C2=O	50 µM	inactive	15 µM
Cc1oc2c(c1C(=O)OCCc1cn(CCC(=O)O)nn1)C(=O)c1ncccc1C2=O	20 µM	inactive	16 µM
C=CC(=O)Nc1ccc(OC(=O)c2c(C)oc3c2C(=O)c2ncccc2C3=O)cc1	68 µM	inactive	–
C=CC(=O)Nc1cccc(OC(=O)c2c(C)oc3c2C(=O)c2ncccc2C3=O)c1	71 µM	inactive	–
Cc1oc2c(c1C(=O)Oc1ccc3c(c1)OCO3)C(=O)c1ncccc1C2=O	> 111 µM	inactive	> 111 µM
Cc1oc2c(c1C(=O)OCCC#N)C(=O)c1ncccc1C2=O	14 µM	inactive	13 µM
Cc1oc2c(c1C(=O)Oc1ccc(N)cc1)C(=O)c1ncccc1C2=O	19 µM	inactive	–

SMILES	IC50 [1]	inhibition [2]	IC50 [3]
Cc1oc2c(c1C(=O)Oc1cccc(N)c1)C(=O)c1ncccc1C2=O	16 µM	inactive	12 µM
Cc1oc2c(c1C(=O)Nc1ccccc1O)C(=O)c1ncccc1C2=O	> 111 µM	inactive	–
CCOC(=O)c1n[nH]c2c1C(=O)c1cccnc1C2=O	> 111 µM	inactive	–
Cc1oc2c(c1C(=O)OCC(=O)O)C(=O)c1ncccc1C2=O	51 µM	inactive	37 µM
Cc1oc2c(c1C(=O)Nc1cccc(Cl)c1)C(=O)c1ncccc1C2=O	> 111 µM	inactive	–
CCOC(=O)c1c(C)[nH]c2c1C(=O)c1cccnc1C2=O	> 111 µM	inactive	–
Cc1oc2c(c1C(=O)Oc1cccc(-c3cn(CCCO)nn3)c1)C(=O)c1ncccc1C2=O	8.1 µM	inactive	8.3 µM
Cc1oc2c(c1C(=O)Oc1cccc(C#N)c1)C(=O)c1ncccc1C2=O	12 µM	inactive	10 µM
Cc1oc2c(c1C(=O)OCCCCO)C(=O)c1ncccc1C2=O	26 µM	inactive	12 µM
Cc1oc2c(c1C(=O)Oc1cccc(-c3cn(CCC(=O)O)nn3)c1)C(=O)c1ncccc1C2=O [listing 2 of 3 here]	22 µM	–	13 µM
CCNC(=O)c1c(C)oc2c1C(=O)c1ncccc1C2=O	> 111 µM	inactive	–
Cc1oc2c(c1C(=O)Oc1cccc(-c3cn(CCC(=O)O)nn3)c1)C(=O)c1ncccc1C2=O [listing 3 of 3 here]	–	inactive	–
Cc1oc2c(c1C(=O)Oc1cccnc1)C(=O)c1ncccc1C2=O	8.8 µM	inactive	7.7 µM
CCOC(=O)c1c(C)oc2c1C(=O)c1cccnc1C2=O	43 µM	inactive	54 µM
COC(=O)[C@H](Cc1ccc(OC(=O)c2c(C)oc3c2C(=O)c2ncccc2C3=O)cc1)NC(C)=O	23 µM	inactive	17 µM
C#CCCOC(=O)c1c(C)oc2c1C(=O)c1ncccc1C2=O	22 µM	inactive	15 µM
Cc1oc2c(c1C(=O)Nc1cccc(Cl)c1)C(=O)c1cccnc1C2=O	> 111 µM	inactive	–
C#Cc1cccc(OC(=O)c2c(C)oc3c2C(=O)c2ncccc2C3=O)c1	43 µM	inactive	13 µM
COP(=O)(OC)c1c(C)oc2c1C(=O)c1cccnc1C2=O	99 µM	inactive	–
CC(=O)c1c(C)oc2c1C(=O)c1cccnc1C2=O	> 111 µM	inactive	–
Cc1oc2c(c1C(=O)Oc1cccc(NC(=O)OC(C)(C)C)c1)C(=O)c1ncccc1C2=O	31 µM	inactive	–
COP(=O)(OC)c1c(C)oc2c1C(=O)c1ncccc1C2=O	> 111 µM	inactive	–
Cc1oc2c(c1C(=O)Oc1ccc(OCCCN3CCOCC3)cc1)C(=O)c1ncccc1C2=O	51 µM	inactive	–
Cc1oc2c(c1C(=O)Oc1ccccc1NC(=O)OC(C)(C)C)C(=O)c1ncccc1C2=O	36 µM	inactive	–
Cc1oc2c(c1C(=O)Oc1ccc3ccccc3c1)C(=O)c1ncccc1C2=O	> 111 µM	inactive	–
Cc1oc2c(c1-c1nc3ccccc3o1)C(=O)c1ncccc1C2=O	> 111 µM	inactive	–
